The term solubility denotes the concentration that dissolves in the medium under given conditions. Lower therefore signals little dissolved substance. Broadly, the pIC50 is the IC50 on a negative log10 scale, so that one unit is a factor of ten. In general, pKi refers to −log10 of the Ki, conventionally taken in molar units.

pIC50, pKi: −log10 of the molar value. ≈ marks a conversion by molar mass, not a printed value. Bounds are passed on as bounds.

From ChEMBL document CHEMBL2040834, “Synthesis, crystal structures and electronic properties of isomers of chloro-pyridinylvinyl-1H-indoles” (Eur J Med Chem, 2012) come the findings set out here.

Data set [1] can be described thus: Solubility of the compound in 0.1 M of boric acid at pH 9 by HTS-PCF filter plate analysis. In kind it is physicochemical. Conditions: buffer. In outline:
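Solubility measured by filter-plate filtration at 2.5% final DMSO. Buffers: pH 1.0 (0.1 M HCl, 20 mM NaCl), pH 7.4 (50 mM phosphate, 30 mM NaCl), pH 9.0 (0.1 M boric acid, 20 mM NaCl). Filtrate quantified by C18 LC/MS with UV detection at 254 nm, using a 5–95% acetonitrile gradient in 0.1% acetic acid.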

For data set [2], the target named is T1, Tryptophan 2,3-dioxygenase (Homo sapiens, UniProt P48775). The data set is described as follows: Inhibition of human purified TDO assessed as formation of kynurenine from N-formylkynurenine preincubated for 10 mins measured after 5 to 20 mins by discontinuous colorimetric method.
Data set [3] concerns the target T1, Tryptophan 2,3-dioxygenase. The data set is described as follows: Inhibition of human purified TDO assessed as initial rate of L-Trp oxidation at 100 uM of substrate concentration.
For data set [4], the target named is T1, Tryptophan 2,3-dioxygenase. Description: Competitive inhibition of human purified TDO by Henri-Michaelis-Menten equation analysis. In short, it runs like this:
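Recombinant human TDO expressed in E. coli, purified. Kynurenine formation read at 480 nm with Ehrlich's reagent after TCA stop and 65 °C hydrolysis. L-Trp and inhibitor concentrations both varied. Initial rates fitted to Henri–Michaelis–Menten equation for competitive Ki; Km obtained from the same data.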

T1 sequence (P48775 whole entry): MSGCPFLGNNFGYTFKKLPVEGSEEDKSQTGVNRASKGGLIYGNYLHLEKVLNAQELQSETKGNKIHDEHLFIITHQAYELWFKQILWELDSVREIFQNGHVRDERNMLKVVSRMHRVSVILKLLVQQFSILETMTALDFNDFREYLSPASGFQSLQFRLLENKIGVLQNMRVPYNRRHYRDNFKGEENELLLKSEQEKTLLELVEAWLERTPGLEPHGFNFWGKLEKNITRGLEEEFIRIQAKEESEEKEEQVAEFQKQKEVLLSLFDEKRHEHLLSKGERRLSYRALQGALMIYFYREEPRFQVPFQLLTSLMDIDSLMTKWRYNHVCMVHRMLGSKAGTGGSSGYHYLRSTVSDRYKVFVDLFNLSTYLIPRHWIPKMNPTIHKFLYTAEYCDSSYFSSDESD

Regarding `Clc1ccc2[nH]cc(/C=C/c3cccnc3)c2c1`, the solubility in data set [1] stood at 76 mg/mL (≈ 298 mM). The negative-log IC50 (pIC50) in data set [2] is 5.00.

`Clc1ccc2c(/C=C/c3cccnc3)c[nH]c2c1` had a solubility in data set [1] of 32.1 mg/mL (≈ 126 mM). Besides, the pIC50 in data set [2] was 5.30.

Take `Clc1cccc2c(/C=C/c3cccnc3)c[nH]c12`: in data set [1], the solubility stood at 6 mg/mL (≈ 23.6 mM). Also, the negative-log IC50 (pIC50) in data set [3] was 4.49; in data set [2] it was under 4.30. The molecule further gave a pKi in data set [4] of 4.68.
